MrgX1 agonist: agonists of human MrgX1 receptor; Q96LB2; MrgX1-HEK293 cells, Fluo-4 calcium fluorescence, agonist mode; hits give high values; B-score at 10 µM; 310,000 tested, 0.44% active; AID 588627;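 active = calcium response B-score plate-corrected fluorescence ratio at least 3 library SD, with starting fluorescence B-score inside 5 SD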
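Assay system: stable human MrgX1 HEK293 cell line. Quantity: 15,000 cells per well. Schedule: cells plated overnight, dye loaded 0.5 h 37 °C, 0.5 h room temperature. Detection: Fluo-4 NW calcium-flux fluorescence, kinetic read. Read-out basis: peak-minus-minimum fluorescence over baseline, converted to B scores. Control set: positive and negative control wells on each plate.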
RGS4 act: potentiators or activators of RGS4; HEK293 M3R/inducible RGS4, carbachol calcium flux Fluo4; hits give low values; B-score at 10 µM; 310,000 tested, 0.92% active;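 active = B-score of the integrated calcium signal more than 4 SD below the library mean, with starting fluorescence not abnormally high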;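 note: negative B-score means reduced calcium response which marks RGS4 activation or potentiation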
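System – HEK293 FlpIn-TREx cells, stable M3R, doxycycline-inducible RGS4 · Reagent – ECmax carbachol challenge · Times – compound preincubation 20 min at room temperature before agonist · Technique – Fluo4 fluorescence kinetic imaging of calcium · Measure – B score of integrated Fluo4 ratio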
MrgX1 antag: blocks BAM8-22 activation of human MrgX1 receptor; Q96LB2; MRGX1-HEK293 calcium flux, Fluo-4, BAM8-22 antagonism; hits give low values; B-score at 10 µM; 310,000 tested, 1.3% active;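 active = calcium-response B-score plate-corrected more than 3 library SD below zero, starting fluorescence within 5 deviations, no agonist response on first addition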;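 note: peak minus trough fluorescence over baseline after final BAM8-22 challenge near maximal dose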
MrgX1 allo act: human MrgX1 positive allosteric modulation, primary screen; MrgX1-HEK293, Fluo-4 calcium flux, FDSS; hits give high values; B-score at 10 µM; 310,000 tested, 0.63% active; AID 588675;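 active = plate-corrected calcium response at least 3 library SD above typical, normal starting fluorescence, not activating the receptor alone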;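 note: compound read alongside a low EC10 to EC30 dose of BAM8-22 agonist; peak minus trough fluorescence over baseline measured at the second addition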
RGS4 block: human RGS4 inhibition | B-score at 10 µM | HEK293 M3R/RGS4 inducible, Fluo-4 calcium flux; hits give high values; triggered by carbachol at its EC20 | 310,000 tested, 0.45% active | P49798;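 active = B-score, a plate-corrected calcium signal, over three deviations above library mean, with baseline fluorescence within five deviations of library mean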;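 note: RGS4 expression induced by doxycycline in cells with stable M3 receptor; B-score is computed from the integrated fluorescence ratio over baseline after carbachol; higher B-score means a larger calcium signal and so more RGS4 inhibition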
Target sequence (P49798 whole entry, looked up): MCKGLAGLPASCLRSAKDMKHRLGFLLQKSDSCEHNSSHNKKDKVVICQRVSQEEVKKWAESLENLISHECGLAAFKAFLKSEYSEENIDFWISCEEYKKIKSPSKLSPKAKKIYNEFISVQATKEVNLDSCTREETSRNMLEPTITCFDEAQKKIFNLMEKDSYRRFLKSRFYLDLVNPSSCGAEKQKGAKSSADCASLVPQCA
PHOSPHO1 inh: blocks human PHOSPHO1 phosphatase activity; 290,000 tested, 1.1% active; AID 1565; Q8TCT1; recombinant PHOSPHO1, absorbance phosphatase assay; inhibition, % at 13.3 µM; in the data active = inhibition above about 60%
Target sequence (Q8TCT1 whole entry, looked up): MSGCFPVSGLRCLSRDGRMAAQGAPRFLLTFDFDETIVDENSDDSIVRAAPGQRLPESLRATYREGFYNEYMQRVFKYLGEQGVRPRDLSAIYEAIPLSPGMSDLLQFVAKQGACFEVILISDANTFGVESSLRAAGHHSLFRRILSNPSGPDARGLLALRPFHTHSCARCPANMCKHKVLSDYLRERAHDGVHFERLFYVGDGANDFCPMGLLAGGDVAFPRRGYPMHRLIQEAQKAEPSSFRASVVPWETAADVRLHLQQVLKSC
* marks the source's active call; other numbers are inactive results; i = inactive; / = no result given. Most compounds without a hit are left out; they make up all but 4.5% or so of the library.

SMILES	MrgX1 agonist	RGS4 act	MrgX1 antag	MrgX1 allo act	RGS4 block	PHOSPHO1 inh
O=C(Cn1nc(C(F)F)cc1C(F)F)NNC(=S)Nc1ccc(Cl)cc1	i	i	i	i	i	100*
O=C1NC(=S)SC1=C1CCCC1	i	i	i	i	i	71*
COc1ccc(C(=O)NC(=S)Nc2ccc(N3CCOCC3)c(Cl)c2)cc1[N+](=O)[O-]	i	i	i	i	i	-9
O=C(/C=C/c1cccc(Br)c1)c1ccc2c(c1)OCO2	i	i	i	8.3*	i	42
COc1cccc2c1OCC(C(=O)OCc1cccnc1)=C2	29*	i	i	i	i	25
CC1(C)CC(NC(=S)NCc2ccc3c(c2)OCO3)CC(C)(C)N1	i	i	i	i	i	32
COc1ccccc1Nc1ccc(N)cc1	i	i	i	i	i	13
COc1ccc(-n2c(COc3ccc(C)cc3)nnc2SCc2ccc(C#N)cc2)cc1	i	i	i	i	i	73*
COc1cc(/C=C/C(=O)c2ccc3c(c2)OCCO3)cc(Br)c1OCC(=O)N(C)C	i	i	-5.6*	i	i	28
Cc1nc2ccccn2c1/C(O)=C1\C(=O)C(=O)N(CCCN(C)C)C1c1ccc(F)cc1 (stereo not drawn)	i	/	-4.8*	i	/	/
CCOC(=O)C1=NN(c2ccc(Cl)cc2)C(c2ccccc2)CC1=O (stereo not drawn)	i	i	-7.8*	i	i	-17
CCCCNC(=S)NNC(=O)c1cccnc1	i	i	i	i	i	-20
CC(C)(C)C1CCC(N2CCN(c3ccccc3)CC2)CC1 (stereo not drawn)	i	i	i	i	i	/
Cc1ccc2nc(C)cc(C(=O)OCC(=O)Nc3cccnc3Cl)c2c1	i	i	i	i	i	61*
CCOC(=O)C(C)Oc1ccc(NC(=O)C(Cl)Cl)cc1 (stereo not drawn)	i	i	i	i	i	36
C(=N/Nc1nc(-c2ccccc2)cc(-c2ccccc2)n1)/c1cccnc1	i	-7.1*	i	i	i	1
CC1(C)CC(=O)C2=C(C1)OC(N)=C(C#N)C2c1cc2c(cc1[N+](=O)[O-])OCO2 (stereo not drawn)	i	i	i	i	i	-8
COC(=O)c1sc(NC(=O)CCCn2nc([N+](=O)[O-])cc2C)c(C(=O)OC)c1C	i	i	-6.1*	i	i	-9
CCNC(=O)COC(=O)/C=C/c1ccccc1[N+](=O)[O-]	i	i	i	i	i	17
O=C(CCC(=O)OCC(=O)c1ccc(Cl)cc1Cl)Nc1cccc2cccnc12	i	i	-8.4*	i	i	-3
CCOC(=O)c1nn(-c2ccc(C)cc2)c(=O)cc1OCC(=O)N1CCN(c2ccccc2)CC1	i	i	i	i	i	/
O=C1/C(=C/c2cccc([N+](=O)[O-])c2)CCc2ccccc21	i	i	-5.8*	i	i	11
Cc1ccc(C(=O)NCC(c2ccc(F)cc2)N2CCOCC2)cc1 (stereo not drawn)	i	i	i	i	i	-40
COCC(C)n1c(C)cc(C(=O)CSc2nc(C)c(C)c(C)n2)c1C (stereo not drawn)	i	i	i	i	i	25
CC1=NN(c2ccccc2)C(=O)C1C(=O)c1ccc(Cl)cc1 (stereo not drawn)	32*	i	i	i	i	19
SMILES	MrgX1 agonist	RGS4 act	MrgX1 antag	MrgX1 allo act	RGS4 block	PHOSPHO1 inh
C=CC[n+]1c(-c2ccc(OC)cc2)csc1NNC(=O)Nc1ccccc1	i	i	i	i	i	66*
CCCn1c(SCc2nc3sc(C)c(C)c3c(=O)[nH]2)nc2ccccc2c1=O	i	i	i	i	i	69*
Cc1ccc(S(=O)(=O)C(C#N)c2nc3ccccc3nc2N2CCCCC2)cc1 (stereo not drawn)	/	/	/	/	/	93*
COc1ccc(OC)c(-n2c(-c3cnccn3)n[nH]c2=S)c1	i	i	i	i	i	84*
COc1ccc(C(=O)CN2C(=O)NC3(CCCc4ccccc43)C2=O)cc1 (stereo not drawn)	i	-7.5*	i	i	i	/
Nc1ccc(S(=O)(=O)C(F)(F)F)cc1N	i	i	i	i	i	24
CC1=C([N+](=O)[O-])C(c2ccccc2Cl)NC(=O)N1C (stereo not drawn)	i	i	i	i	i	60*
O=C1CC(c2ccco2)CC(O)=C1C=NCC1CCNCC1 (stereo not drawn)	i	-7.8*	i	i	i	9
N#CC1=C2SCN(Cc3ccccc3)CN2C(=O)CC1c1ccc2c(c1)OCO2 (stereo not drawn)	i	i	i	i	i	63*
CC(C)C(=O)NC(NC(=O)C(C)C)c1ccc([N+](=O)[O-])cc1	i	i	i	i	i	-2
S=c1[nH]ncn1/N=C/c1ccccn1	i	i	i	i	i	98*
CCN(CC)c1ccc(NC(=O)c2ccccc2)cc1S(=O)(=O)Nc1ccccc1OC	i	i	i	i	i	95*
CCOCCCNC(=O)C(Cc1ccccc1)NS(=O)(=O)c1ccc2c(c1)c(=O)n(C)c(=O)n2C (stereo not drawn)	i	i	-5.8*	i	i	-2
CCN(CC)S(=O)(=O)c1ccc(C)c(NS(=O)(=O)c2cc(/C=C/C(=O)O)cc(OC)c2OC)c1	i	i	i	i	i	8
Cc1c(C(=O)Nc2ccc(Cl)cc2)c2ccccn2c1C(=O)c1ccccc1	i	i	i	i	i	30
O=C(Nc1nc(-c2ccccc2)cs1)c1ccccc1NS(=O)(=O)c1ccc(F)cc1	i	-7.2*	i	i	i	-2
COc1ccc(N=C2NN=C(c3ccc4c(c3)OCCO4)CS2)cc1	i	i	i	i	i	98*
Cc1nc(-c2cccc(NC(=O)COc3ccc(Cl)cc3)c2)cs1	i	i	i	i	i	66*
Cn1c(SCC(=O)NCCc2ccccc2)ncc(C(=O)Nc2ccc(F)cc2)c1=O	i	i	i	i	i	/
CC(C)Cc1cc(C(=O)N2N=C(C(F)F)CC2(O)C(F)F)c2ccccc2n1 (stereo not drawn)	i	i	i	i	i	-11
CCC1(c2ccccc2)NC(=O)N(CC(=O)NCc2ccc(C)cc2)C1=O (stereo not drawn)	i	i	i	i	i	46
Cn1c(N)c(-c2ccccc2)c2ccc([N+](=O)[O-])cc2c1=O	30*	i	i	i	i	23

Screening results: PubChem, several laboratories
